Each structure is given as a SMILES string. Several values for one entry are separate records, joined by “and”; a condition that tells them apart may be missing. Equal entries are not always repeated.

The values below come from ChEMBL document CHEMBL1250492, “Development of isoniazid-NAD truncated adducts embedding a lipophilic fragment as potential bi-substrate InhA inhibitors and antimycobacterial agents” (Eur J Med Chem, 2010).

In assay [1] the target is T1, Enoyl-[acyl-carrier-protein] reductase [NADH] (Mycobacterium tuberculosis) (UniProt P9WGR1).
T1 sequence (whole entry): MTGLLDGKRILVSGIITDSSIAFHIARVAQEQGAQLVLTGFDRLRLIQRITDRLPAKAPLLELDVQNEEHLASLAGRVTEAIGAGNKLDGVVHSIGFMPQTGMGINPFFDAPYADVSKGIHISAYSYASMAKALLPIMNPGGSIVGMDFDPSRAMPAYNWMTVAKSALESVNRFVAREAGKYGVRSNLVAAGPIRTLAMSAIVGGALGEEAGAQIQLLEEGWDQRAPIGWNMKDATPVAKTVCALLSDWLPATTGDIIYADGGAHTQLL
Put plainly: Inhibition of Mycobacterium tuberculosis InhA expressed in Escherichia coli at 100 uM after 5 mins. The procedure, abridged: (§1)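 Recombinant M. tuberculosis InhA, E. coli-expressed and purified, at 70 nM. Pre-incubated with compound for 5 min or 2 h in 30 mM PIPES, 150 mM NaCl, pH 6.8, 25 °C, with 0.5% final DMSO. The reaction was started with trans-2-decenoyl-CoA plus NADH and followed by NADH oxidation at 340 nm, 25 °C. Initial rates were compared with a ligand-free control, giving % inhibition. Run in triplicate.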

The test system of assay [2] is Mycolicibacterium smegmatis. Put plainly: Antimycobacterial activity against Mycobacterium smegmatis after 24 hrs by MTT assay. The class given is functional, organism-based. The procedure, abridged:
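MTT (1 mg/ml solution) was then added for a further 24 h, followed by DMF:20% SDS (1:2) solubilization and A570 reading. MIC is the lowest concentration blocking visible growth, and IC50 was fitted by non-linear regression. DMSO stocks were at 100× the top concentration. Isoniazid served as positive control.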

Assay [3] deals with Mycobacterium tuberculosis. Put plainly: Antimycobacterial activity against Mycobacterium tuberculosis after 24 hrs by MTT assay. Format: functional, organism-based. The procedure, abridged:
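MTT was then added for a further 24 h, followed by DMF:20% SDS (1:2) solubilisation and A570 read-out. MIC was the lowest concentration stopping visible growth versus untreated bacilli. IC50 came from non-linear regression. DMSO stocks were at 100× the top concentration.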
On the technique in general: Formazan colour is commonly taken as a measure of viable cells.

Assay [4] has as its target T1, Enoyl-[acyl-carrier-protein] reductase [NADH] (Mycobacterium tuberculosis). Put plainly: Inhibition of Mycobacterium tuberculosis InhA expressed in Escherichia coli at 100 uM after 2 hrs. The procedure, abridged: as §1
For assay [5] the target is unchanged. Put plainly: Inhibition of Mycobacterium tuberculosis InhA expressed in Escherichia coli at 20 uM after 5 mins. The procedure, abridged:
as §1

Assay [6] shares this target. Put plainly: Inhibition of Mycobacterium tuberculosis InhA expressed in Escherichia coli at 10 uM after 5 mins. In short, it runs like this: as §1
The target is the same in assay [7]. Briefly: Inhibition of Mycobacterium tuberculosis InhA expressed in Escherichia coli at 20 uM after 2 hrs. In short, it runs like this:
as §1

Assay [8] shares this target. Put plainly: Inhibition of Mycobacterium tuberculosis InhA expressed in Escherichia coli at 1 uM after 5 mins.
For assay [9] the target is unchanged. Briefly: Inhibition of Mycobacterium tuberculosis InhA expressed in Escherichia coli at 10 uM after 2 hrs. The procedure, abridged: as §1
Assay [10] shares this target. Briefly: Inhibition of Mycobacterium tuberculosis InhA expressed in Escherichia coli at 1 uM after 2 hrs.
Setting [11] is: Mycolicibacterium smegmatis, 24 h.

`CCCCCCCCCCCCOc1cccc(C2(O)NC(=O)c3c[n+](CC(=O)OCC)ccc32)c1` (centres undefined): the inhibition (usually how much of the control response was suppressed) in assay [1] stood at 35%.
Regarding `CCCCCCCCCCCCOc1cccc(C(=O)C2C=CN(CC(=O)OCCCO)C=C2C(N)=O)c1` (centres undefined), the inhibition in assay [1] was 3%.
For `C=CCOc1cccc(C2(O)NC(=O)c3cnccc32)c1` (centres undefined), the inhibition in [1] came to 23%. Besides, the concentration for half-maximal inhibition (IC50) (as a rule, the concentration that gives 50% inhibition) in assay [2] (setting [11]) came to 1300 µM.
The compound `CCCCCCCCCCCCc1cccc(C2(O)NC(=O)c3cnccc32)c1` (centres undefined) returned an inhibition in assay [1] of 4%. Besides, the half-maximal inhibitory concentration (IC50) in assay [2] amounted to 78 µM; in [2] (setting [11]), 47 µM; in assay [3] it was 9.8 µM.
For the compound `O=C1NC(O)(c2cccc(O)c2)c2ccncc21` (centres undefined), in assay [1], the inhibition turned out to be 17%. The compound further showed an IC50 in assay [2] (setting [11]) of 300 µM.
Regarding `NNC(=O)c1ccncc1` [ISONIAZID], the 50% inhibitory concentration (IC50) in assay [2] was 7.8 µM and 39 µM; in [3], below 0.3 µM.
Consider `CCCCCCCCCCCCOc1cccc(C2(O)NC(=O)c3cnccc32)c1` (centres undefined), for which the inhibition came to 41% in [1] and 80% in assay [4]. Moreover, the IC50 in [2] was 68 µM and 156 µM; in assay [3], 156 µM.
`CCCCCCCCc1cccc(C2(O)NC(=O)c3cnccc32)c1` (centres undefined) gave an inhibition in assay [1] of 9%. Also, the IC50 in assay [2] is 4.5 µM and 19.5 µM; in assay [3], 19.5 µM.
For `CCCCCCCCCCCCc1cccc(C2(O)NC(=O)c3c[n+](CC(=O)OCC)ccc32)c1` (centres undefined), the inhibition turned out to be 91% in assay [1], 40% in assay [5], 19% in [6] and 28% in assay [7]. The IC50 is 3.2 µM and 9.8 µM in [2]; 39 µM in assay [3].
On to `NC(=O)C1=CN([C@@H]2O[C@H](COP(=O)(O)OP(=O)(O)OC[C@H]3O[C@@H](n4cnc5c(N)ncnc54)[C@H](O)[C@@H]3O)[C@@H](O)[C@H]2O)C=C[C@@H]1C(=O)c1ccncc1`, for which the inhibition in [6] was determined as 92%; in [8], 67%; in [9], 97%; in assay [10], 87%.
In turn, `CCCCCCCCCCCCc1cccc(C(=O)C2C=CN(CC(=O)OCC)C=C2C(N)=O)c1` (centres undefined) gave an inhibition in assay [6] of 25%. Moreover, the IC50 in assay [2] was determined as 9.8 µM; in assay [2] (setting [11]), 5.3 µM; in assay [3] it was 9.8 µM.
For `CCCCCCCCCCCCOc1cccc(C2(O)NC(=O)c3c[n+](CC(=O)OCCCO)ccc32)c1` (centres undefined), the inhibition in [1] amounted to 30%.
In the case of `CCCCCCCCCCCCOc1cccc(C(=O)C2C=CN(CC(=O)OCC)C=C2C(N)=O)c1` (centres undefined), the inhibition in assay [1] turned out to be 6%.
With `O=C1NC(O)(c2cccc(Br)c2)c2ccncc21` (centres undefined), in [1], the inhibition was determined as 20%. In addition, the IC50 in [2] (setting [11]) is above 5000 µM.
On to `CCCCCCCCCc1ccc(-c2cccc(C3(O)NC(=O)c4cnccc43)c2)cc1` (centres undefined), for which the inhibition in [1] was found to be 17%. The compound also gave an IC50 in assay [2] (setting [11]) of 1800 µM.
